# Laboratory results from ChEMBL document CHEMBL1135740, “Design, synthesis, and activity of a novel series of factor Xa inhibitors: optimization of arylamidine groups” (J Med Chem, 2002).
# pKi: −log10 of the molar value.
# Columns and labels:
# [1] = Plasma concentration after intravenous aministration at 30 min. (1 mg/kg, n=3); format: ADME, organism-based; conditions: rat
# Outline: (§1)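 Rats dosed intravenously at 1 mg/kg (n = 3). Plasma drug concentrations were measured at 30 min and at 1 h (60 min) and reported in µM.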
# Prothrombin = Prothrombin (Homo sapiens, UniProt P00734); assay: Inhibitory constant against human coagulation factor II (thrombin) for selectivity within coagulation cascade
# Coagulation factor X = Coagulation factor X (Homo sapiens, UniProt P00742); assay: Inhibitory constant against human coagulation factor Xa (fXa)
# Serine protease 1 = biological target: T1, Serine protease 1 (Bos taurus, UniProt P00760); assay: Inhibitory constant against bovine trypsin for general specificity against serine proteases
# T1 sequence (P00760 whole entry): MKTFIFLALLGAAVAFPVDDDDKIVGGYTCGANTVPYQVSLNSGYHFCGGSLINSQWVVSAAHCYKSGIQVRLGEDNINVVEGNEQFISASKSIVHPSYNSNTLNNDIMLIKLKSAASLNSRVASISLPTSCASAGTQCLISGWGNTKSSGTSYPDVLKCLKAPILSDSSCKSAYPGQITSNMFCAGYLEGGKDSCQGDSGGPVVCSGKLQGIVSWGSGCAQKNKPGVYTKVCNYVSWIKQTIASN
# [2] = Plasma concentration after intravenous aministration at 60 min. (1 mg/kg, n=3); format: ADME, organism-based; conditions: rat; outline: as §1
# [3] = Plasma concentration after oral aministration at 1 hr. (10 mg/kg); format: ADME, organism-based; conditions: rat
# Outline: (§2)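 Rats were dosed orally at 10 mg/kg. Plasma drug concentrations were measured at 1, 2 and 4 h and reported in µM.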
# [4] = Plasma concentration after oral aministration at 2 hr. (10 mg/kg); format: ADME, organism-based; conditions: rat; outline: as §2
# [5] = Plasma concentration after oral aministration at 4 hr. (10 mg/kg); format: ADME, organism-based; conditions: rat; outline: as §2
# [6] = Plasma concentration after intravenous aministration at 1hr, (1 mg/kg, n=3); format: ADME, organism-based; conditions: rat; outline: as §1
# Coagulation factor X, sequence (P00742 41-179 limits assumed): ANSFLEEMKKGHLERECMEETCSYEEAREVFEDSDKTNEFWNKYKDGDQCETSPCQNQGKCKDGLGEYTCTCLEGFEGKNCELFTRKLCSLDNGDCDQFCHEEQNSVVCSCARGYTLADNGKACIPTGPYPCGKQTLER
# Coagulation factor X, sequence (P00742 235-488 limits assumed): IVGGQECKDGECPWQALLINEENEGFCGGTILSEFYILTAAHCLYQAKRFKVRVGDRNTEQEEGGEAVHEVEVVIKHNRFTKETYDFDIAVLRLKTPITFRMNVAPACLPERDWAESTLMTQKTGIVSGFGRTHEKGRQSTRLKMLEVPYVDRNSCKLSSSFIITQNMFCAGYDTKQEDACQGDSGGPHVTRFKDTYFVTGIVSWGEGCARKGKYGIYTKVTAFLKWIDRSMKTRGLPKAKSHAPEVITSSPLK
SMILES,concentration at 0.5 h [1],pKi (Prothrombin),pKi (Coagulation factor X),pKi (Serine protease 1),other results
N=C(N)c1cccc(Oc2cc(C(=O)O)cc(Oc3cc(C(=N)N)ccc3O)n2)c1,1900 nM,5.29,8.22,6.28,–
CN1CCN=C1c1cccc(Oc2cc(C(=O)O)cc(Oc3cc(C(=N)N)ccc3O)n2)c1,1100 nM,–,–,–,concentration at 1 h [2]: 400 nM; concentration at 1 h [3]: 1400 nM; concentration at 2 h [4]: 200 nM; concentration at 4 h [5]: 100 nM
Cc1c(F)c(Oc2cccc(C(=N)N)c2)nc(Oc2cccc(C(=N)N)c2)c1F,100 nM,–,–,–,–
N=C(N)c1cccc(Oc2cc(C(=O)O)cc(Oc3cccc(C(=N)N)c3)n2)c1,800 nM,–,–,–,–
N=C(N)c1ccc(O)c(Oc2cc(C(=O)O)cc(Oc3cccc(C4=NCCN4)c3)n2)c1,3000 nM,–,–,–,concentration at 1 h [6]: 1400 nM
Cc1c(F)c(Oc2cccc(C(=N)N)c2)nc(Oc2cccc(C(O)C(=O)N(C)C)c2)c1F (stereo unspecified),–,< 5.30,5.66,5.48,–
Cc1c(F)c(Oc2cccc(N(C)C)c2)nc(Oc2cc(C(=N)N)ccc2O)c1F,–,6.72,8.52,6.00,–
Cc1c(Oc2nc(Oc3cccc(C(=N)N)c3)c(F)c(C)c2F)cccc1N(C)C,–,6.02,6.49,5.30,–
Cc1c(F)c(Oc2cccc(CCC(=O)N(C)C)c2)nc(Oc2cccc(C(=N)N)c2)c1F,–,< 5.30,5.89,5.31,–
Cc1c(F)c(Oc2cccc(C(=N)N)c2)nc(Oc2cccc(C(=O)C(C)C)c2)c1F,–,< 5.30,5.68,5.42,–
CN(C)C(=O)c1cccc(Oc2cc(C(=O)O)cc(Oc3cccc(C(=N)N)c3)n2)c1,–,< 5.30,6.58,6.14,–
Cc1c(F)c(Oc2cccc(OC(C)C)c2)nc(Oc2cccc(C(=N)N)c2)c1F,–,5.28,6.21,5.54,–
CCOC(=O)Cc1cccc(Oc2nc(Oc3cccc(C(=N)N)c3)c(F)c(C)c2F)c1,–,< 5.30,6.09,< 5.30,–
COc1c(O)cc(C(=N)N)cc1Oc1nc(Oc2cccc(C(=O)N(C)C)c2)c(F)c(C)c1F,–,< 5.30,6.80,< 5.30,–
Cc1c(F)c(Oc2cccc(N)c2)nc(Oc2cccc(C(=N)N)c2)c1F,–,< 5.30,5.48,< 5.30,–
Cc1c(F)c(Oc2cccc(OC(F)(F)F)c2)nc(Oc2cccc(C(=N)N)c2)c1F,–,< 5.30,5.74,< 5.30,–
